The IC50 is the concentration that inhibits the measured activity by half.

We go through two molecules from ChEMBL document CHEMBL4765378, “Discovery of simplified benzazole fragments derived from the marine benzosceptrin B as necroptosis inhibitors involving the receptor interacting protein Kinase-1” (Eur J Med Chem, 2020).

Series [1] concerns the target Aurora kinase B (Homo sapiens, UniProt Q96GD4). Description: Inhibition of recombinant human AURKB expressed in baculovirus infected Sf9 insect cells using myelin basic protein as substrate by ADP-Glo assay. On the technique in general: ADP-Glo first removes unused ATP, then detects ADP through luciferase.
The target in series [2] is Dual specificity protein kinase CLK1 (Mus musculus, UniProt P22518). Description: Inhibition of mouse recombinant CLK1 expressed in bacterial expression system using GRSRSRSRSRSR as substrate by ADP-glo assay.
Series [3] concerns the target T1, Tyrosine-protein kinase JAK3 (Homo sapiens, UniProt P52333).
T1 sequence (P52333 whole entry): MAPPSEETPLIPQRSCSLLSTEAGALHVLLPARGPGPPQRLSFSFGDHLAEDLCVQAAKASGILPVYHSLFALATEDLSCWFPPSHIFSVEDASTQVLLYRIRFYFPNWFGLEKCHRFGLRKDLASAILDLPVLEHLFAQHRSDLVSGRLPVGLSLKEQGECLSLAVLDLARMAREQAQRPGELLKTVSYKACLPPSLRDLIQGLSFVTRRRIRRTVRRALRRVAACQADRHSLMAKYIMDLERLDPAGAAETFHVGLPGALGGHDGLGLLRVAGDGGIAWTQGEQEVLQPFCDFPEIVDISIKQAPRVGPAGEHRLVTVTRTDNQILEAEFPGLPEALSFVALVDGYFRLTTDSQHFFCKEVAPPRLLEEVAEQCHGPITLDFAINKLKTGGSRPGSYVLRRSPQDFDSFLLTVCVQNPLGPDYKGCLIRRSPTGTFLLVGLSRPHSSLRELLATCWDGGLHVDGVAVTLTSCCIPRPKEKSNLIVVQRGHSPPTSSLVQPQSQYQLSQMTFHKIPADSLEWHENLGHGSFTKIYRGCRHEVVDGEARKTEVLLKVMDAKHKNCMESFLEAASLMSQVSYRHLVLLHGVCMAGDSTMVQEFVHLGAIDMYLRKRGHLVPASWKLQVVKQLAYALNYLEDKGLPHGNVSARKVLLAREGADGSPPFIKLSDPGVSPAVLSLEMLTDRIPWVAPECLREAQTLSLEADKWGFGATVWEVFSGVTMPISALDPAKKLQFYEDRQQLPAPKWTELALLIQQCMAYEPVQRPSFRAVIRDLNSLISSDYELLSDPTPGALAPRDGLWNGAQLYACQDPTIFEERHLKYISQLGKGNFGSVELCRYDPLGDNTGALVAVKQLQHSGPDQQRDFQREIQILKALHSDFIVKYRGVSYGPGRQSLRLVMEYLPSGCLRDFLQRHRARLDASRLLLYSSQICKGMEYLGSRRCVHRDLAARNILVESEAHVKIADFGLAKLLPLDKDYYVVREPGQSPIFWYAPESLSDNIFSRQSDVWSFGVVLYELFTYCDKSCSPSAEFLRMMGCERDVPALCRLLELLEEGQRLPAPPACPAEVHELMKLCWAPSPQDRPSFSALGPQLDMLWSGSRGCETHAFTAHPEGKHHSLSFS
Description: Inhibition of recombinant human JAK3 C-terminal domain (781 to 1124 residues) expressed in baculovirus infected Sf9 insect cells using GGEEEEYFELVKKKK as substrate by ADP-glo assay.

Series [4] concerns the target Cyclin-dependent kinase 5/CDK5 activator 1 (Homo sapiens, UniProt Q00535). Description: Inhibition of human recombinant CDK5/p25 expressed in bacterial expression using histone H1 as substrate by ADP-glo assay.
For series [5], the target named is T2, Receptor-interacting serine/threonine-protein kinase 1 (Homo sapiens) (UniProt Q13546).
T2 sequence (whole entry): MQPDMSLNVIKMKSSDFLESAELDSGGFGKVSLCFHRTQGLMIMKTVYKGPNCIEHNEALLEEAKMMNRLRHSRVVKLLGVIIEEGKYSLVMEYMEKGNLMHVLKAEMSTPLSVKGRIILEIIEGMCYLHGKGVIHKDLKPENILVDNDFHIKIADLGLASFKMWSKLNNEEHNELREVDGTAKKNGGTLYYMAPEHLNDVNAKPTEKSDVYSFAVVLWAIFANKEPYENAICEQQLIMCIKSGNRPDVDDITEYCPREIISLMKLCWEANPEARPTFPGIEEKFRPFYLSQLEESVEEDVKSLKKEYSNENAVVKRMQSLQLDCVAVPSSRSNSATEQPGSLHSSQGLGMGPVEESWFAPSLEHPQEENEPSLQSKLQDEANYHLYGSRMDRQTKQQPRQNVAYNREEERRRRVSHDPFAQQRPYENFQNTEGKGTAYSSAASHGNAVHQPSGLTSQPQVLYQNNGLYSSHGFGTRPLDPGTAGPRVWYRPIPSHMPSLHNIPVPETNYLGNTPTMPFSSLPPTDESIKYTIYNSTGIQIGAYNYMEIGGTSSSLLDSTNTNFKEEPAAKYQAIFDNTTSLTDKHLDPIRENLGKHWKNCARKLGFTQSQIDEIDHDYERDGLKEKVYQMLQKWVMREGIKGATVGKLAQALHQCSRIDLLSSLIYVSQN
Description: Inhibition of RIPK1 in human FADD-deficient Jurkat I 2.1 cells assessed as protection against TNFalpha-induced necroptosis measured after 24 hrs by MTS assay. In general terms: Tetrazolium assays rely on reduction of a dye to a coloured formazan, in cell work by metabolically active cells.

Series [6] has as its target Tyrosine-protein kinase ABL1 (Homo sapiens, UniProt P00519). Nature of the series: Inhibition of recombinant human ABL1 (118 to 535 residues) expressed in baculovirus infected Sf9 insect cells using EAIYAAPFAKKK as substrate by ADP-glo assay.
Series [7] concerns the target CDK2/Cyclin A2 (Homo sapiens, UniProt P24941). Nature of the series: Inhibition of human CDK2/cyclin A using histone H1 as substrate by ADP-glo assay. In kind it is protein-complex assay.
In series [8] the test system is TERT-RPE1. Nature of the series: Cytotoxicity against human TERT-RPE1 cells assessed as increase in LDH release at 0.01 to 50 uM measured after 24 hrs by CyQUANT reagent based assay. Type of series: cell-based. Particulars: tert-rpe1, 24 h, dose 0.01-50 µM. In outline:
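hTERT RPE-1 cells (DMEM-F12-Glutamax, 10% FCS, 37 °C, 5% CO2) exposed 24 h to compound from 0.01 to 50 μM; viability measured.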
For orientation: Release of lactate dehydrogenase indicates damage to the cell membrane.

Series [9] addresses CDK9/cyclin T1 (Homo sapiens, UniProt P50750). Description: Inhibition of human recombinant CDK9/cyclin T expressed in baculovirus infected Sf9 insect cells using YSPTSPSYSPTSPSYSPTSPSKKKK as substrate by ADP-glo assay.
Series [10] addresses T2, Receptor-interacting serine/threonine-protein kinase 1 (Homo sapiens). Nature of the series: Inhibition of RIPK1 in human FADD-deficient Jurkat I 2.1 cells assessed as protection against TNFalpha-induced necroptosis by measuring remaining viable cells at 10 uM measured after 24 hrs by MTS assay relative to TNFalpha. In kind it is cell-based. In outline:
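FADD-deficient Jurkat cells co-treated 24 h with 10 ng/ml human recombinant TNF-α and 10 μM compound; MTS viability normalized to DMSO control (100%); protection delta = viability with TNF-α plus compound minus viability with TNF-α alone (negative if toxic); n = 3.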

In series [11] the target is Casein kinase I isoform epsilon (Homo sapiens, UniProt P49674). Description: Inhibition of recombinant human CK1epsilon expressed in baculovirus infected Sf9 insect cells using RRKHAAIGSpAYSITA as substrate by ADP-glo assay.
Series [12] deals with Serine/threonine-protein kinase pim-1 (Homo sapiens, UniProt P11309). Description: Inhibition of recombinant human PIM1 expressed in bacterial expression system using histone H1 as substrate by ADP-glo assay.
Sequence of Serine/threonine-protein kinase pim-1 (P11309 whole entry): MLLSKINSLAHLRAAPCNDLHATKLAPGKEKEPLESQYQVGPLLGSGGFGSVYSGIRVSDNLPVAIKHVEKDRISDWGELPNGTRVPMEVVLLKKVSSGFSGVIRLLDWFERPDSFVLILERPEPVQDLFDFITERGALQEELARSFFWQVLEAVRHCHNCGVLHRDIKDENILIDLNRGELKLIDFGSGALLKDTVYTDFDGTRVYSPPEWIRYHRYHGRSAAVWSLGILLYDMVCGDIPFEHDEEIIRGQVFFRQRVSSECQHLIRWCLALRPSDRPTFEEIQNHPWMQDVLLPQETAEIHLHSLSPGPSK

Sequence of CDK9/cyclin T1 (O60563 whole entry): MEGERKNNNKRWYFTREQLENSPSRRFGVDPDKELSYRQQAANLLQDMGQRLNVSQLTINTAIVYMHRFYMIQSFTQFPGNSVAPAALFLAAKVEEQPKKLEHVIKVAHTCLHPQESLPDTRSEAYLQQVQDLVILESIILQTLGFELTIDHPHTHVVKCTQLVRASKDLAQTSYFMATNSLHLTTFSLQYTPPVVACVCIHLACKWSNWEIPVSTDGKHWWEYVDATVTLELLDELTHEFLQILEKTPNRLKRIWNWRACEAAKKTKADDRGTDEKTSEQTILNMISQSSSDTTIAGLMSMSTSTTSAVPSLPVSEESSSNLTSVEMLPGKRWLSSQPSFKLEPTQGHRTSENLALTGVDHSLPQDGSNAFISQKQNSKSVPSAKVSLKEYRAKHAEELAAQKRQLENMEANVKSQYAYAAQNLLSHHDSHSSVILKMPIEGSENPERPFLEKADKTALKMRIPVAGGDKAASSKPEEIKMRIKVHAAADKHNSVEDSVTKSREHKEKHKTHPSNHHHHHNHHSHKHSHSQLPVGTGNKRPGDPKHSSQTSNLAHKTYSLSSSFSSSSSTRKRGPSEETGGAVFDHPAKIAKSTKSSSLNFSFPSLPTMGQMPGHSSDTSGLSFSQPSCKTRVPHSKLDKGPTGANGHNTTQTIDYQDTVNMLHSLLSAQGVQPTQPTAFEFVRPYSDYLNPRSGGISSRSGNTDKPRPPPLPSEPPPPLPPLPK
Sequence of CDK9/cyclin T1 (P50750 whole entry): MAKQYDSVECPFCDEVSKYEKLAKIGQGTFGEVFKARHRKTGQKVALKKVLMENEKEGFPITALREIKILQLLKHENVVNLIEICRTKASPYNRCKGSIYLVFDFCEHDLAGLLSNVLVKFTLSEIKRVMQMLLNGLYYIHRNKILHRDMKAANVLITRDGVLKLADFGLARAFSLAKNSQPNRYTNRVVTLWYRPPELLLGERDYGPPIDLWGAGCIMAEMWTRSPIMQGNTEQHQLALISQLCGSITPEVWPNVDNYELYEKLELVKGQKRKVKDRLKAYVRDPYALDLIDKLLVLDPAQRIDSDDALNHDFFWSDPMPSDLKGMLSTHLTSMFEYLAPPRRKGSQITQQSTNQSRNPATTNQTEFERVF
Sequence of Aurora kinase B (Q96GD4 whole entry): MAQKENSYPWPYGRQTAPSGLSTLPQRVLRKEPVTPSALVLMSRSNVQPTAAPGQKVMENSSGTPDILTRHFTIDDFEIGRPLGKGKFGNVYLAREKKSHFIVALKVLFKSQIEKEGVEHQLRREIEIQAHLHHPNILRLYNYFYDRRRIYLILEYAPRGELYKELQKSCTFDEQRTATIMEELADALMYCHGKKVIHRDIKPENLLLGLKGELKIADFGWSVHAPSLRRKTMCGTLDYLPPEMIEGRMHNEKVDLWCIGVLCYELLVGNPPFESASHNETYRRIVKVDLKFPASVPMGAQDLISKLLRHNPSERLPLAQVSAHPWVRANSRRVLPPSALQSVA
Sequence of Dual specificity protein kinase CLK1 (P22518 whole entry): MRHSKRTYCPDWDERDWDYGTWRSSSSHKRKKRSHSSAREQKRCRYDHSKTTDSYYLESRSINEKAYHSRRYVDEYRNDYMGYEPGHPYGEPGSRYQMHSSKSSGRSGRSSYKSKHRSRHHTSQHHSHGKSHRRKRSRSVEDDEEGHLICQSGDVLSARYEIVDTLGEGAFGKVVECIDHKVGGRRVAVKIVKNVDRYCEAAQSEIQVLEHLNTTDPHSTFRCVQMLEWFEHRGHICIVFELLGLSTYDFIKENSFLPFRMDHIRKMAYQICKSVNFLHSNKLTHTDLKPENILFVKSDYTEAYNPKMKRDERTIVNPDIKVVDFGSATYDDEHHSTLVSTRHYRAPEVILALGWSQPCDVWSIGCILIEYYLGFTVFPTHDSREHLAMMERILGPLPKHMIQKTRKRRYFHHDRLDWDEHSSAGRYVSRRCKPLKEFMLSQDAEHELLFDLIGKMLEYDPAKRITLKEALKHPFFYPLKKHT
Sequence of Tyrosine-protein kinase ABL1 (P00519 whole entry, the tested form may be a part): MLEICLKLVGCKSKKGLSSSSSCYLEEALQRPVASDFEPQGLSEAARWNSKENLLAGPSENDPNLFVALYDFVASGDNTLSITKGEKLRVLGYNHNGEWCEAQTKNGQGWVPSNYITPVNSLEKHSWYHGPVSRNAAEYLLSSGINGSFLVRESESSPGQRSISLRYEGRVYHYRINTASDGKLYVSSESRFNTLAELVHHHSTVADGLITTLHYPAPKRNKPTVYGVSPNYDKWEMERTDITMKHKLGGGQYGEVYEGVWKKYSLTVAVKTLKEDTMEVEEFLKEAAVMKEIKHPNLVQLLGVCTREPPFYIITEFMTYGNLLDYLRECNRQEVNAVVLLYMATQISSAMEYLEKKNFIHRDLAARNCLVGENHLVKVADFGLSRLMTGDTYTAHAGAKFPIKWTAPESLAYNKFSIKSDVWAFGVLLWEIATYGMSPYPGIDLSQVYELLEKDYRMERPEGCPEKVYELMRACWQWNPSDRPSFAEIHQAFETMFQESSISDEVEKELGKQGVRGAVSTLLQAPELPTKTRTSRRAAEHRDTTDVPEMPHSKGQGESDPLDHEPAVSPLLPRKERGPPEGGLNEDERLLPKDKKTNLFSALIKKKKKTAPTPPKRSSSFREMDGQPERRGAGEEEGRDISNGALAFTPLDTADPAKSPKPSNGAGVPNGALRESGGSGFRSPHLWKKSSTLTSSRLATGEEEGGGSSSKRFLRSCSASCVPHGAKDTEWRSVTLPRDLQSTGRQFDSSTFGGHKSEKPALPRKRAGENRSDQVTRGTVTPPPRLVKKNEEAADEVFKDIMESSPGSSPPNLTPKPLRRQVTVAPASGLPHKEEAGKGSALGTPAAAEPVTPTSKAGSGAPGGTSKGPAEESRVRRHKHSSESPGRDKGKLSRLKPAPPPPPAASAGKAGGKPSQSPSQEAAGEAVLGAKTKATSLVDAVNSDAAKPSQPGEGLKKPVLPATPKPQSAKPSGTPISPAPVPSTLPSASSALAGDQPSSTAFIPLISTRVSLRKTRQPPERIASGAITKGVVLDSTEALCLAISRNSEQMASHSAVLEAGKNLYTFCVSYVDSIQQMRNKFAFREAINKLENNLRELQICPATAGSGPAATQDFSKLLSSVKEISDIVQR
Sequence of Casein kinase I isoform epsilon (P49674 whole entry, canonical isoform): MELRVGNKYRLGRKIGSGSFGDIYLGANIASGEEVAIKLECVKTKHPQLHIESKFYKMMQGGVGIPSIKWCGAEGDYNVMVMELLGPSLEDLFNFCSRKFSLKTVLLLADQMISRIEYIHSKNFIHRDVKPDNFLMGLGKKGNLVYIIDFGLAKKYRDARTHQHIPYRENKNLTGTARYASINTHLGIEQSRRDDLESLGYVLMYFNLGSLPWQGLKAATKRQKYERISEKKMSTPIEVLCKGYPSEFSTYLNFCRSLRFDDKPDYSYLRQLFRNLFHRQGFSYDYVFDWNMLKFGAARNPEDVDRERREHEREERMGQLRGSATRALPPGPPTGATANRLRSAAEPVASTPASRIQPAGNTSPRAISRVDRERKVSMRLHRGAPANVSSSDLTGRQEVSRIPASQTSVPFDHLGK
Sequence of Cyclin-dependent kinase 5/CDK5 activator 1 (Q00535 whole entry): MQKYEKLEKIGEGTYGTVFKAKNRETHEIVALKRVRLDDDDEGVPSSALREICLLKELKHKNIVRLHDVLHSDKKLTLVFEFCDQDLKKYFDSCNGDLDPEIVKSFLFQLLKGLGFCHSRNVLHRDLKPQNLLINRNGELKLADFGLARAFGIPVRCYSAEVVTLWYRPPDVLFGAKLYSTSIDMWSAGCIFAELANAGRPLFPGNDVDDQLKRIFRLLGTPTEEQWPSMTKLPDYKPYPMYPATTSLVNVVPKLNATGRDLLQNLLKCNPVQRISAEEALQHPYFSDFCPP
Sequence of Cyclin-dependent kinase 5/CDK5 activator 1 (Q15078 whole entry, further chain): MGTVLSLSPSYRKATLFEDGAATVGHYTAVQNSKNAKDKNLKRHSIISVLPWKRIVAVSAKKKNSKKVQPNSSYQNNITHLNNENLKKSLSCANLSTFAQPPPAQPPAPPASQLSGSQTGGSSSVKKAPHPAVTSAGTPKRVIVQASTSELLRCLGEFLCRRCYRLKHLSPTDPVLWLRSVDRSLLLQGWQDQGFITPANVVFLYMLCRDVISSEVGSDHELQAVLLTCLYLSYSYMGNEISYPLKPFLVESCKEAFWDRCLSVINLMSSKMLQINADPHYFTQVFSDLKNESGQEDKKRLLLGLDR

As for `CCCCNc1nc2ccc([N+](=O)[O-])cc2[nH]1`, the IC50 was > 10 µM in series [1]; 0.8 µM in [2]; > 10 µM in series [3]; > 10 µM in [4]; > 10 µM in [6]; > 10 µM in series [7]. In addition, the IC50 in series [9] is 0.48 µM; in series [11] it was > 10 µM; in [12], > 10 µM. Moreover, in series [5], the inhibition entry was “Dose-dependent effect”. In addition, the Activity entry in series [8] is “Non-Toxic”; in series [10], 56.9%.
On to `CCCCNc1nc2cc([N+](=O)[O-])ccc2s1`, for which the IC50 in series [1], in [2], in series [3], in series [4], in [6] and in [7] was > 10 µM in each case. The IC50 in [9], in [11] and in series [12] was > 10 µM throughout. Moreover, the inhibition entry in series [5] is “Dose-dependent effect”. Also, the Activity result in series [8] was “Non-Toxic”; in series [10], 56.1%.
